PRMT1 inh: blocks human protein arginine methyltransferase 1; recombinant PRMT1, activity-based probe fluorescence polarization; inhibition, % at 2.79 µM; 1.3% of 370,000 active; AID 652257;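 active = inhibition above about 21% made by adding two undisclosed values, limit read from the data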
GSTO1 counter: blocks human GSTO1 in RBBP9 counter-screen | AID 1974 | P78417 | inhibition, % at 5.96 µM | recombinant GSTO1, activity-based probe fluorescence polarization | 1.1% of 300,000 active;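 active = inhibition above the campaign mean inhibition plus 3 SD, cut at about 35% in these data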;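 also: 0% = GSTO1-1 with DMSO and 100% = wells lacking GSTO1-1 enzyme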
Apaf1 inhib: human Apaf-1 inhibition. O14727. reconstituted apoptosome caspase-3 activity, DEVD-Rh110 fluorescence. inhibition, % at 20 µM. 0.71% of 330,000 active. AID 489030; active = inhibition of at least 40% at 20 µM;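 also: plate controls were DMSO wells for no effect and DEVD-CHO caspase inhibitor wells for full effect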
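Material: reconstituted apoptosome with Apaf-1, cytochrome c, caspase-9, procaspase-3, dATP / Buffer or medium: pH 7.5 Hepes buffer with CHAPS, BSA, DTT / Also added: cytochrome c with DEVD-Rh110 / Schedule: compound with Apaf-1, dATP, procaspase-3 30 min, then 50 min reaction, room temperature / Technique: rhodamine 110 fluorescence at Ex 480/Em 540 nm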
PAD4 FP inh: inhibitors of human PAD4; Q9UM07; recombinant PAD4, RCA probe fluorescence polarization; inhibition, % at 6.36 µM; 0.41% of 330,000 active; AID 485272;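 active = percent inhibition above a cutoff equal to the mean of all tested compounds plus 3 SD, cut at about 15% in these data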;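 also: 0% = PAD4 with RCA probe and DMSO and 100% = probe without PAD4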
Target sequence (Q9UM07 whole entry, looked up): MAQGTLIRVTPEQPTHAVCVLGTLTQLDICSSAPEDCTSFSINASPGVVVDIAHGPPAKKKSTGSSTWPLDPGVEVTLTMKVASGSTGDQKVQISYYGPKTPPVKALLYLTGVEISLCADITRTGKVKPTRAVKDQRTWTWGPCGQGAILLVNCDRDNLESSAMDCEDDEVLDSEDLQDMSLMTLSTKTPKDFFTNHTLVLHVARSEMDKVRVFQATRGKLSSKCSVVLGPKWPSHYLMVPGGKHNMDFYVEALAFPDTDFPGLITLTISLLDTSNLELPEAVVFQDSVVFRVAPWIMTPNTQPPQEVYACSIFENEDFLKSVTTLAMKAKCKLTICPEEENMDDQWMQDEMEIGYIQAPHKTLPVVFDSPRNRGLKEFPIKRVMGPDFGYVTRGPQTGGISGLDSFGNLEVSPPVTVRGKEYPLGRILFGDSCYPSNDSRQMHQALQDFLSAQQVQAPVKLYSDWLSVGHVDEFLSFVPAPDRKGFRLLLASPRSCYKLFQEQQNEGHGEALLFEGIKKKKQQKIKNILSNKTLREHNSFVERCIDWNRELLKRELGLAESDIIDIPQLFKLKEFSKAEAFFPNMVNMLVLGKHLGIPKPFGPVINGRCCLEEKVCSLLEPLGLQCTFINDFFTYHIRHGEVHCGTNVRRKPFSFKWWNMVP
TDP2 absorb: blocks human TDP2 phosphodiesterase activity | O95551 | recombinant TDP2, T5PNP hydrolysis, p-nitrophenol absorbance 415 nm | inhibition, % at 12.8 µM | 0.34% of 370,000 active;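 active = inhibition above the mean of all tested compounds plus 3 SD, set per campaign, cut at about 25% in these data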;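 also: 0% = DMSO with enzyme and 100% = buffer with substrate but no TDP2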
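Assay system: recombinant human TDP2 / Reagent: T5PNP substrate at 5 mM, a TopII-DNA adduct mimic / Measured by: epi absorbance from released p-nitrophenol / Evaluation: % inhibition relative to enzyme-containing and enzyme-free wells / Control set: enzyme-free and DMSO wells / Replicates: each compound tested once, singlicate / Schedule: enzyme reaction with compound for 2 h at 37 °C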
TDP2 confirm: human TDP2 inhibition, confirmation. shares compounds with TDP2 absorb. recombinant human TDP2, absorbance read-out. AID 743263. inhibition, % at 12.8 µM. 22% of 1,100 active; in the data active = inhibition above about 25%;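 also: 0% = vehicle with enzyme and 100% = no enzyme buffer only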
An asterisk follows results filed as active; . = not tested or not shown. Most compounds without a hit are left out; they make up all but 2.6% or so of the library.

SMILES | PRMT1 inh | GSTO1 counter | Apaf1 inhib | PAD4 FP inh | TDP2 absorb | TDP2 confirm
Cc1ccc(NC(=O)CN2C(=O)NC3(CCc4ccccc43)C2=O)cc1S(=O)(=O)N1CCCCC1 (centres undefined) | 0 | -5 | 21 | -4 | 90* | -13
Cc1cccc(C)c1NC(=O)C(c1ccnc2ccccc12)n1c(=O)c(-c2ccccc2)nc2ccccc21 (centres undefined) | -2 | . | . | . | 5 | .
COCc1cn(-c2cccc(-c3noc4c3C(=O)N(CC(=O)N3CCOCC3)CC4)c2)nn1 | 0 | . | . | . | 3 | .
Cc1cc(=O)[nH]c(SCC(=O)N2CCCc3ccccc32)n1 | 4 | -2 | -27 | 0 | 4 | .
CCCCCN(C(=O)CCC(=O)OCC(=O)NCc1cccc(OC)c1)c1c(N)n(CCCC)c(=O)[nH]c1=O | 0 | 1 | 12 | 1 | 75* | -2
COc1cccc(N2CC(C(=O)Nc3nnc(SCCC4OCCO4)s3)CC2=O)c1 (centres undefined) | 2 | 7 | -3 | 1 | 29* | 2
C/C(CCN1CCc2nc(-c3ccccc3)c(-c3ccccc3)cc2C1)=N\O[C@H](C)c1cn([C@H](CO)Cc2ccccc2)nn1 | . | 4 | 20 | 1 | . | .
CC(=NC1CC1)c1c(-c2ccccc2)[nH]n(-c2nc3ccccc3s2)c1=O | 3 | -1 | 2 | 5 | -6 | .
O=C(N/N=C/c1ccc(O)cc1O)C(=O)N/N=C/c1ccc(O)cc1O | 9 | 13 | -18 | -1 | 26* | 7
COc1cc(CNCc2ccc(Br)cc2)cc(OC)c1 | 0 | 2 | 9 | -1 | 25* | 9
c1ccc(Cc2ccc(OCCN3CCOCC3)cc2)cc1 | 1 | -4 | 10 | -5 | 0 | .
CS(=O)(=O)Nc1ccc(-c2cn3cccnc3n2)cc1 | -1 | 4 | 2 | -2 | 26* | 6
CC(=O)Nc1ccc(/C=C2/Sc3ccccc3C2=O)cc1 | . | -4 | -1 | -7 | . | .
CC1=NN(c2ccccc2)C(=O)/C1=C\c1cn(-c2ccccc2)nc1C | -1 | 6 | 23 | -3 | -4 | .
COc1cccc(NC(=O)c2cccc(C(=O)Nc3cccc(OC)c3)n2)c1 | 0 | 2 | 4 | -3 | 25* | -6
N#Cc1c(-c2ccccc2)cc(-c2ccc(O)cc2)nc1N | -3 | -12 | 11 | -4 | 29* | -5
Cc1cc(C)cc(SCc2noc(C(=O)NCCN(C)C)c2C(=O)NCCN(C)C)c1 | 0 | -6 | 2 | -2 | 4 | .
Cc1cccc(CN2CCSCC2)c1 | 5 | 5 | -15 | -4 | 27* | -2
Cc1cc(NC2=CC(=O)C(=O)c3ccccc32)no1 | -1 | . | . | . | 29* | 69*
O=C(NN1C(=O)/C(=C/c2ccc(O)cc2)SC1=S)c1ccccc1O | 4 | 3 | 7 | -22 | -14 | .
O=C(N/N=C/c1ccc(Br)cc1)c1cc[n+](Cc2ccccc2)cc1 | 3 | -4 | -6 | -2 | -8 | .
Cc1ccc([N+](=O)[O-])cc1S(=O)(=O)NCC1COc2ccccc2O1 (centres undefined) | 3 | 6 | 10 | -3 | 45* | -3
Cc1ccccc1C1C2=C(Nc3[nH]n(-c4ccccc4)c(=O)c31)c1ccccc1C2=O (centres undefined) | . | -36 | . | 0 | . | .
O=S1(=O)c2ccc(N3CC[C@H](O)C3)cc2O[C@@H]2CCN1C2 | -8 | . | . | . | -5 | .
CN(C)c1cccc(CNC(=O)c2csc([C@H]3C[C@H](O)[C@@H](CO)O3)n2)c1 | 1 | . | . | . | -9 | .
SMILES | PRMT1 inh | GSTO1 counter | Apaf1 inhib | PAD4 FP inh | TDP2 absorb | TDP2 confirm
Cc1ccc(Cl)cc1NS(=O)(=O)c1cn(C)nc1C | 0 | -2 | 7 | -3 | 25* | 11
COc1cccc(CNC(=O)[C@H]2CCCN2C(=O)[C@H]2CCCN2C(=O)N2CCOCC2)c1 | -3 | . | . | . | -2 | .
Oc1ccc(C2=NNC(c3ccc(O)cc3)=NN2)cc1 | -4 | 6 | -5 | -4 | 28* | -1
COC(=O)CCC(=O)OC1(C)C(=O)C=C2C=C(C3CC3)N(C3CCCCC3)C=C2C1=O (centres undefined) | 10 | 19 | 62* | 0 | 29* | 3
O=C(Cc1ccccc1[N+](=O)[O-])NCC1(c2cccc3c2OCO3)OCCO1 | -1 | . | . | . | 27* | 5
COc1ccccc1CNC(=O)COC(=O)c1cc(-c2ccco2)nc2ccccc12 | 14 | 22 | 11 | -6 | 5 | .
COc1ccc(C2C(C(=O)N3CCCCC3C)CC(=O)N2c2ccc(OC)cc2)cc1 (centres undefined) | 3 | . | . | . | -1 | .
COc1ccc(C/C(C)=N/NC(=O)c2cccnc2)cc1 | -1 | 7 | -6 | -1 | 5 | .
COc1ccc(N(C(C)C(=O)N2CCC(Cc3ccccc3)CC2)S(C)(=O)=O)cc1 (centres undefined) | 0 | 7 | 4 | -1 | 4 | .
OC[C@@H]1CC[C@@H]2O[C@H](CCc3ccc(-c4ccc(F)cc4)cc3)[C@H](n3cc(C4CC4)nn3)C[C@@H]2O1 | -1 | . | . | . | 0 | .
Cc1cc(/C=C(/C#N)c2nc3ccccc3[nH]2)c(C)n1-c1cccc([N+](=O)[O-])c1 | -2 | 9 | 22 | -4 | -10 | .
CCN(CC)CCN1C(=O)C(=O)/C(=C(/O)c2ccc(C)cc2)C1c1cccnc1 (centres undefined) | 3 | -3 | -19 | 0 | 32* | 6
CCCC1CCC2(CC1)CCC2OC(=O)Nc1c(OC)cccc1OC (centres undefined) | 6 | . | . | . | -3 | .
CC(O)(c1ccccc1)c1nc(-c2cccc(C#N)c2)cs1 (centres undefined) | 8 | . | . | . | 0 | .
Cc1ccc(-c2nc(C3CCCN(S(=O)(=O)c4ccc(C)c(C)c4)C3)no2)cc1 (centres undefined) | -8 | . | . | . | -6 | .
CCOc1ccccc1NC(=O)c1cc(S(=O)(=O)NCc2ccco2)ccc1F | 3 | 35* | 19 | -9 | 26* | -10
CN(C)C(CNC(=O)c1ccc(NS(=O)(=O)c2ccc(F)cc2)cc1)c1ccco1 (centres undefined) | 2 | 5 | 1 | 0 | 27* | 5
CCOC(=O)C(=O)N/N=C/c1cccc(Br)c1 | 2 | 7 | 2 | 2 | 25* | -4
COc1ccc(CCNS(=O)(=O)CCNC(=O)c2ccc3c(c2)OCO3)cc1 | 2 | 3 | -4 | -1 | 5 | .
Cc1ccc(NC(=S)Nc2cccc3ccccc23)cc1 | 8 | 2 | 31 | -13 | -5 | .
O=C(COC(=O)c1nc(Cl)c(Cl)c(Cl)c1Cl)NCc1ccccc1 | 3 | . | 12 | 6 | 4 | .
O=S(=O)(c1ccc(-c2ccon2)s1)N1CCCC1 | -1 | 3 | -12 | 1 | 26* | 5
CN(C)CCOC(=O)c1ccc2[nH]c3c(c2c1)CSCC3 | 5 | 7 | 15 | -7 | 25* | -3
COC(=O)C[C@H]1CC[C@@H]2[C@H](COC[C@H](O)CN2S(=O)(=O)c2ccccc2OC)O1 | 8 | . | . | . | 3 | .
Cc1cc(C)c(C#N)c(N2CCN(c3ccc(F)cc3)CC2)n1 | -2 | 0 | 8 | -2 | 36* | 3
CC(C)NC(=O)C1(C)CN(S(C)(=O)=O)CC(=O)N1CC(F)(F)F (centres undefined) | -4 | . | . | . | -8 | .
CCc1ccc(OCC(=O)Nc2ccc3c(c2)OCCO3)cc1 | 14 | -1 | 6 | 7 | -13 | .
